In the library only some 2.6% were active in any assay of this set; here they are far more common.
RanGTP-Impb inh: inhibitors of RanGTP-importin-beta interaction, primary screen, biochemical, FRET, CFP-Ran, YFP-importin-beta, homogeneous; cell-free CFP-Ran/YFP-importin-beta FRET ratio; Ran GTPase (GTP-bound) - importin-beta complex; AID 2216, 2009; inhibition, % (test concentration not listed); 1.1% of 300,000 active;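 active means more than half of the replicate wells show a fall in the fluorescence ratio signal beyond about 16%, limit read from the data, passing the limit was not always enough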;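 further: 0% = DMSO wells and 100% = Ran loaded with GDP instead of GTP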
IMP-1 inh: IMP-1 metallo-beta-lactamase inhibitors, primary screen, biochemical, epi-absorbance readout, Pseudomonas aeruginosa enzyme. AID 1556, 2009. inhibition, % at 5.6 µM. 0.45% of 290,000 active. metallo-beta-lactamase IMP-1 (Pseudomonas aeruginosa). purified IMP-1, nitrocefin hydrolysis, epi-absorbance fluorescence;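 active means inhibition above the mean plus 3 SD of all compounds in the same screening run, cut at about 4.5% in these data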;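 further: 0% = IMP-1 with DMSO and 100% = DMSO wells lacking enzyme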
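System – purified recombinant IMP-1 beta-lactamase · Input – IMP-1 dispensed at 0.2 nM · Timing – 15 min preincubation plus 25 min reaction at 25 °C · Signal – Epi-absorbance fluorescence, 480 nm excitation, 530 nm emission · Measure – percent IMP-1 inhibition derived from blank-referenced optical density · Controls – Enzyme-plus-DMSO low control, enzyme-free DMSO high control · Replication – singlicate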
Runt-CBFb FRET: inhibitors of RUNX1 Runt–CBFb binding, primary screen, biochemical, FRET, Cerulean-Runt, Venus-CBFb, uHTS. Runt-related transcription factor 1 (Homo sapiens) + Core-binding factor subunit beta …. AID 1496, 2009. 0.46% of 220,000 active. inhibition, % at 20 µM. Cerulean-Runt/Venus-CBFb FRET ratio 530/480, 1 h;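 active means inhibition over about 50% at 20 µM in the single-dose screen, limit read from the data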;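 further: 0% = DMSO wells and 100% = excess unlabeled CBFb competitor control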
Target sequence (Q01196 whole entry, looked up): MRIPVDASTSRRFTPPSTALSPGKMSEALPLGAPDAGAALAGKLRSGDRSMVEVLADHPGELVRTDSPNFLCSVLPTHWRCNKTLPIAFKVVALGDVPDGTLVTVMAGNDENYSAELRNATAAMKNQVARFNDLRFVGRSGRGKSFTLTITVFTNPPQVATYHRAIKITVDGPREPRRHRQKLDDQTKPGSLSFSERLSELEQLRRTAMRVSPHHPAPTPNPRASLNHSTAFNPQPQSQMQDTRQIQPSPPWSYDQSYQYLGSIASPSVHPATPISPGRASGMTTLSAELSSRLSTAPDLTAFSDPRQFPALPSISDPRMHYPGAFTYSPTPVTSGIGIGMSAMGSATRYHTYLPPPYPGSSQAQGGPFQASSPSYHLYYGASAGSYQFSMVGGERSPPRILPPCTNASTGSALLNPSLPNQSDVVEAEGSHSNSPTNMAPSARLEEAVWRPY
Target sequence (Q13951 whole entry, looked up): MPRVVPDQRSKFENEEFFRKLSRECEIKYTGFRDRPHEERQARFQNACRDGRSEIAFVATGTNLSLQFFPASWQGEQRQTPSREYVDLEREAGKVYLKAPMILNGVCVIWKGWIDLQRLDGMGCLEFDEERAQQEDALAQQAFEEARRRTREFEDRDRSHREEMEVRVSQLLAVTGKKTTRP
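Assay system: Cerulean-Runt domain / Medium: Tris 50 mM pH 7.5, KCl, K2SO4, 0.01% BSA / Timing: protein complex preformed 1 h, compound exposure 1 h, room temperature, dark / Measured by: FRET, excitation 422 nm, emission at 530 and 480 nm / Evaluation: loss of energy transfer signal / Control set: 5 µM unlabeled CBFb as full-inhibition high control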
Runt-SMMHC FRET: inhibitors of RUNX1 Runt–CBFb-SMMHC binding, primary screen, biochemical, FRET, Cerulean-Runt, Venus-CBFb-SMMHC, uHTS | Cerulean-Runt/Venus-CBFb-SMMHC FRET ratio 530/480, 1 h | inhibition, % at 20 µM | 0.74% of 220,000 active | AID 1434, 2008;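 active means mean inhibition across duplicate retests at 20 µM reaching about 50%, limit read from the data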;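 further: 0% = DMSO wells and 100% = wells with excess untagged CBFb-SMMHC; inhibitors lower the FRET ratio by blocking Runt binding to CBFb-SMMHC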
VIM-2 inh: VIM-2 metallo-beta-lactamase inhibitors, primary screen, biochemical, epi-absorbance readout, Pseudomonas aeruginosa enzyme; purified VIM-2, nitrocefin hydrolysis, epi-absorbance fluorescence; inhibition, % at 5.6 µM; 0.89% of 290,000 active; AID 1527, 2009;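 active means inhibition above the mean of all tested compounds plus 3 SD, cutoff set per screening run, cut at about 7.5% in these data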;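 further: red hydrolysis product quenches plate fluorescence so inhibitors raise well fluorescence; 0% = enzyme with DMSO and 100% = DMSO without enzyme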
Numbers without * were called inactive; ? = inconclusive; . = no result given; ! = a repeat was not active.

SMILES | RanGTP-Impb inh | IMP-1 inh | Runt-CBFb FRET | Runt-SMMHC FRET | VIM-2 inh
CCCNC(=S)N1CCC(C(=O)c2ccc(F)cc2)CC1 | 4.0 | -2.0 | . | . | -1.8
CC(C)C(=O)NCCc1nc(-c2ccc(Cl)cc2)no1 | -0.2 | . | . | . | .
CCCn1nc(NS(C)(=O)=O)c2cc3cccc(C)c3nc21 | 0.6 | -2.2 | -7.5 | -25.7 | -1.8
COc1ccc(Nc2c3c(nc4ccccc24)CCC3)cc1 | 7.5 | -3.4 | . | . | 6.5
COc1ccc(OC)c(N(CC(=O)N2CCN(Cc3ccccc3)CC2)S(C)(=O)=O)c1 | 5.7 | -2.6 | . | . | -3.0
COc1cc(CN2CCN(CCc3ccccc3)C(CCO)C2)cc(OC)c1 (stereo not drawn) | 1.3 | -2.3 | -1.0 | 3.8 | -1.5
COc1ccccc1C1C2=C(CC(C)(C)CC2=O)N(CC(=O)O)C2=C1C(=O)CC(C)(C)C2 | 163.8* | -0.1 | . | . | 0.1
COC(=O)C1=CN(C(C)C)C=C(C(=O)OC)C1c1cccc(OC)c1 | 66.2* | -3.0 | 71.5* | -15.6 | -3.1
Clc1ccc(-c2ccn[nH]2)cc1 | -1.5 | -3.2 | 0.4 | -3.7 | -2.2
COc1ccc(O)c(CN2CCCC(N3CCc4ccccc4C3)C2)c1 (stereo not drawn) | 8.3 | -0.3 | . | . | 0.5
COC(=O)c1sccc1NC(=O)Nc1ccc(C(C)=O)cc1 | . | -1.4 | . | . | -2.9
Cc1cc(C)cc(N2C(=O)CC(Sc3nnnn3-c3ccccc3)C2=O)c1 (stereo not drawn) | -3.7 | 7.2* | 22.6 | 24.6 | -1.5
CCCn1nc(NC(=O)CC)c2cc3cccc(C)c3nc21 | 55.1* | -2.0 | . | . | -1.9
Cc1ccc(-c2csc(=S)[nH]2)cc1 | -0.3 | -2.0 | 39.0 | 43.0 | -4.1
CC1CCCCN1C(=O)CSc1nc(C2CC2)nc2ccccc12 (stereo not drawn) | -0.4 | -0.8 | . | . | 6.3
CN(C)S(=O)(=O)c1cccc(NC(=O)c2cc3c(=O)n4ccccc4nc3s2)c1 | 6.3 | -2.4 | -33.7 | 28.1 | -4.2
Cc1ccc2oc(=O)c3cc(C(=O)NCCN4CCN(C)CC4)sc3c2c1 | 26.5* | -2.1 | 1.7 | -0.5 | 11.7*
Cc1cccc(S(=O)Cc2ccc(C(=O)NC3CCN(Cc4ccccc4)CC3)o2)c1 (stereo not drawn) | -0.9 | -2.4 | . | . | -3.1
COc1cccc(-c2nc(N3CCN(C)CC3)c3ccccc3n2)c1O | 0.2 | -2.4 | -0.2 | -1.3 | 10.3*
COc1ccc(C(O)(CCN2CCOCC2)c2ccccc2)cc1 (stereo not drawn) | -1.4 | -2.8 | . | . | -1.7
CCOC(=O)c1cnc(-n2nc(C)cc2C)nc1NC1CCCC1 | 3.6 | -3.5 | -1.4 | -6.5 | 8.4*
c1ccc(-c2nnc(SCC3CCCO3)nc2-c2ccccc2)cc1 (stereo not drawn) | 26.4* | -2.4 | -2.1 | -4.2 | -1.0
Cc1ccc2c(c1)c1ncnc(N3CCOCC3)c1n2C | -1.1 | -4.0 | 1.3 | 1.8 | 7.7*
CN1CCc2c(sc(NC(=O)c3ccc(S(=O)(=O)N4CCCC4)cc3)c2C(N)=O)C1 | 41.0* | -1.7 | . | . | 3.2
CCCNc1nc2nc3ccccn3c(=O)c2cc1C(=O)NCCN1CCOCC1 | 130.8* | -2.5 | . | . | 2.8
CC1(C)CC(NC(=O)COc2ccc(Br)cc2Cl)CC(C)(C)N1 | -2.4 | -0.8 | . | . | -2.7
O=C(N/N=C/c1cccnc1)c1cc(-c2ccc(Br)cc2)nc2ccccc12 | . | -0.7 | . | . | -1.5
O=C(CN1C(=O)S/C(=C\c2cc(Cl)c(O)c(Cl)c2)C1=O)Nc1ccccc1 | 50.8* | 2.8 | . | . | 3.0
CNC(=O)c1c(NC(=O)c2cccc(C)c2)sc2c1CCC2 | ? | 4.7* | . | . | 2.2
CCCCN(CC)CCNC(=O)c1cc2c(=O)[nH]c3ccc(C)cc3c2s1 | -2.5 | -3.2 | . | . | 8.3*

From PubChem
